Key:
Assay type in all cases: functional
Tobacco mosaic virus [1] = assay: In vitro antiviral activity against Tobacco mosaic virus (TMV) infected tobacco leaves at 500 ug/ml
Tobacco mosaic virus [2] = assay: In vitro antiviral activity against Tobacco mosaic virus (TMV) infected tobacco leaves at 100 ug/ml
Phytophthora infestans = assay: Fungicidal activity against Phytophthora infestans at 50 ug/ml by growth inhibition method; conditions: read-out: GI
Outline: (§1)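 Mycelial growth inhibition on potato dextrose agar. The panel covered Alternaria solani, Botrytis cinerea, Cercospora arachidicola, C. beticola, Colletotrichum lagenarium, Fusarium oxysporum, Gibberella zeae, Puccinia triticina, Phytophthora infestans, Physalospora piricola, Pellicularia sasakii and Rhizoctonia solani.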

Mycosphaerella arachidis = assay: Fungicidal activity against Mycosphaerella arachidis at 50 ug/ml by growth inhibition method; conditions: read-out: GI; outline: as §1
Cercospora beticola = assay: Fungicidal activity against Cercospora beticola at 50 ug/ml by growth inhibition method; conditions: read-out: GI; outline: as §1
Alternaria solani = assay: Fungicidal activity against Alternaria solani at 50 ug/ml by growth inhibition method; conditions: read-out: GI; outline: as §1
[3] = test system: Botryosphaeria berengeriana; assay: Fungicidal activity against Botryosphaeria berengeriana at 50 ug/ml by growth inhibition method; conditions: read-out: GI; outline: as §1
Thanatephorus cucumeris = assay: Fungicidal activity against Thanatephorus cucumeris at 50 ug/ml by growth inhibition method; conditions: read-out: GI; outline: as §1
Colletotrichum lagenaria = assay: Fungicidal activity against Colletotrichum lagenaria at 50 ug/ml by growth inhibition method; conditions: read-out: GI; outline: as §1
Fusarium graminearum = assay: Fungicidal activity against Fusarium graminearum at 50 ug/ml by growth inhibition method; conditions: read-out: GI; outline: as §1
Botrytis cinerea = assay: Fungicidal activity against Botryotinia fuckeliana at 50 ug/ml by growth inhibition method; conditions: read-out: GI; outline: as §1
Fusarium oxysporum = assay: Fungicidal activity against Fusarium oxysporum at 50 ug/ml by growth inhibition method; conditions: read-out: GI; outline: as §1
Rhizoctonia solani = assay: Fungicidal activity against Rhizoctonia solani at 50 ug/ml by growth inhibition method; conditions: read-out: GI; outline: as §1
Puccinia triticina = assay: Fungicidal activity against Puccinia triticina at 50 ug/ml by growth inhibition method; conditions: read-out: GI; outline: as §1

Compound	inhibition at 500 µg/mL (Tobacco mosaic virus [1])	inhibition at 100 µg/mL (Tobacco mosaic virus [2])	inhibition of growth at 50 µg/mL (Phytophthora infestans)	inhibition of growth at 50 µg/mL (Mycosphaerella arachidis)	inhibition of growth at 50 µg/mL (Cercospora beticola)	inhibition of growth at 50 µg/mL (Alternaria solani)	inhibition of growth at 50 µg/mL [3]	inhibition of growth at 50 µg/mL (Thanatephorus cucumeris)	inhibition of growth at 50 µg/mL (Colletotrichum lagenaria)	inhibition of growth at 50 µg/mL (Fusarium graminearum)	inhibition of growth at 50 µg/mL (Botrytis cinerea)	inhibition of growth at 50 µg/mL (Fusarium oxysporum)	inhibition of growth at 50 µg/mL (Rhizoctonia solani)	inhibition of growth at 50 µg/mL (Puccinia triticina)
Cc1ccc(N(C(=O)c2nnsc2C)C(C(=O)NC(C)C)c2ccccc2[N+](=O)[O-])cc1Cl (centres undefined)	59%	19%	24%	5%	8%	26%	39%	31%	10%	12%	60%	14%	–	–
Cc1ccc(N(C(=O)c2nnsc2C)C(C(=O)NC(C)C)c2cccc(F)c2)cc1F (centres undefined)	30%	50%	19%	27%	25%	44%	0%	0%	57%	5%	–	–	43%	0%
Cc1ccc(N(C(=O)c2nnsc2C)C(C(=O)NC(C)C)c2ccc(C(F)(F)F)cc2)cc1F (centres undefined)	45%	14%	25%	0%	25%	0%	0%	11%	0%	0%	–	–	15%	0%
Cc1ccc(N(C(=O)c2nnsc2C)C(C(=O)NC(C)C)c2cccc(C(F)(F)F)c2)cc1F (centres undefined)	51%	19%	0%	27%	25%	0%	8%	4%	14%	36%	–	–	22%	14%
Cc1ccc(C(C(=O)NC(C)C)N(C(=O)c2nnsc2C)c2ccc(C)c(F)c2)cc1 (centres undefined)	31%	7%	13%	45%	25%	31%	0%	11%	29%	0%	–	–	37%	14%
Cc1ccc(N(C(=O)c2nnsc2C)C(C(=O)NC(C)C)c2cccc(O)c2)cc1Cl (centres undefined)	24%	13%	30%	14%	23%	33%	45%	59%	13%	15%	73%	30%	–	–
Cc1ccc(N(C(=O)c2nnsc2C)C(C(=O)NC(C)C)c2ccccc2O)cc1Cl (centres undefined)	23%	18%	24%	9%	0%	38%	39%	47%	7%	18%	75%	18%	–	–
Cc1ccc(N(C(=O)c2nnsc2C)C(C(=O)NC(C)C)c2ccccc2)cc1F (centres undefined)	15%	5%	38%	9%	0%	13%	0%	0%	14%	27%	–	–	2%	0%
Cc1ccc(N(C(=O)c2nnsc2C)C(C(=O)NC(C)C)c2cccc([N+](=O)[O-])c2)cc1F (centres undefined)	14%	4%	13%	27%	25%	13%	0%	0%	29%	45%	–	–	15%	14%
Cc1ccc(N(C(=O)c2nnsc2C)C(C(=O)NC(C)C)c2ccccc2[N+](=O)[O-])cc1F (centres undefined)	24%	11%	0%	0%	25%	0%	19%	39%	14%	27%	–	–	2%	0%
Cc1ccc(N(C(=O)c2nnsc2C)C(C(=O)NC(C)C)c2ccc(Cl)cc2)cc1F (centres undefined)	12%	20%	38%	0%	13%	38%	0%	28%	14%	0%	–	–	15%	0%
Cc1ccc(N(C(=O)c2nnsc2C)C(C(=O)NC(C)C)c2cccc(Cl)c2)cc1F (centres undefined)	66%	32%	0%	0%	13%	0%	0%	4%	0%	0%	–	–	22%	0%
Cc1ccc(N(C(=O)c2nnsc2C)C(C(=O)NC(C)C)c2ccccc2Cl)cc1F (centres undefined)	17%	23%	25%	0%	0%	0%	0%	0%	14%	0%	–	–	0%	0%
Cc1ccc(N(C(=O)c2nnsc2C)C(C(=O)NC(C)C)c2ccc(F)cc2)cc1F (centres undefined)	51%	18%	0%	0%	25%	0%	0%	0%	0%	27%	–	–	22%	0%
Cc1ccc(N(C(=O)c2nnsc2C)C(C(=O)NC(C)C)c2cccc([N+](=O)[O-])c2)cc1Cl (centres undefined)	34%	28%	26%	9%	46%	33%	45%	52%	10%	33%	78%	12%	–	–
Cc1ccc(N(C(=O)c2nnsc2C)C(C(=O)NC(C)C)c2cccc(F)c2)cc1Cl (centres undefined)	18%	34%	18%	21%	33%	42%	38%	69%	10%	23%	78%	19%	–	–
Cc1ccc(N(C(=O)c2nnsc2C)C(C(=O)NC(C)C)c2ccccc2F)cc1Cl (centres undefined)	34%	32%	15%	21%	25%	40%	33%	67%	10%	37%	73%	21%	–	–
